Consider 69 variants from the RNAGym collection of RNA variant scans (doi:10.1038/nmeth.2970).

Some results are limits rather than exact numbers.

Broadly, the Kd is the concentration at which binding is half-saturated.

B1: GFP aptamer (parent)
chain: GCUUCUGGACUGCGAUGGGAGCACGAAACGUCGUGGCGCAAUUGGGUGGGGAAAGUCCUUAAAAGAGGGCCACCACAGAAGC

Variants of B1 are the subject of the series. Put plainly: HiTS-RAP. The note with it: with EGFP. The procedure, abridged: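 Aptamer templates containing a T7 promoter and ter site were sequenced on an Illumina GAIIx flowcell, transcribed in situ with T7 RNA polymerase and halted with GST-Tus for 30 minutes at 37°C. Clusters were imaged after 30 minutes at room temperature with EGFP-mOrange at 0.04 nM to 625 nM in fivefold steps. Kd was obtained from per-lane weighted Hill fits to decay-corrected, sequencing-normalised, per-sequence mean intensities, geometrically averaged over lanes. Three lanes entered that average, and non-rising sequences were given 125 nM.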
Consider A72G C73U, for which the Kd amounted to 8.64 nM. As for A72G C74U, the Kd amounted to 7.35 nM. Consider A80G, for which the Kd was found to be 3.57 nM. Take A80U: the Kd was determined as 6.99 nM.

As to A80C, the Kd was found to be 12.1 nM. As for C73A, the Kd came to 8.52 nM.

As for C73U, the Kd came to 6.59 nM.

Take C73G: the Kd was 7.26 nM. Then A72G, with 3.33 nM; and A72C, with not below 125 nM. As for A72U, the Kd was 17.7 nM. C71G: the Kd turned out to be 37.3 nM. Consider C71A, for which the Kd is not below 125 nM. To C71U belongs 14.5 nM; to C70G, 43.1 nM; to C70U, 7.23 nM. To C70A belongs 79.2 nM; to G65A, 12.4 nM; to G65C, 35.3 nM. To G65U belongs not below 125 nM. A61U: the Kd was 4.9 nM. To G78C belongs 43.8 nM. Consider G78U, for which the Kd stood at 6.2 nM. Then G78A, with 13.2 nM; and A66G, with 11.2 nM; and A66U, with 8.88 nM. For A64C, the Kd was not below 125 nM.

With A64G, the Kd is not below 125 nM. Then A64U, with not below 125 nM. To C73U C74U belongs 7.64 nM. To A63U belongs not below 125 nM. A63G: the Kd came to 8.55 nM. As for A63C, the Kd was not below 125 nM.

Take G67C: the Kd was 11.8 nM. Then G67U, with 9.04 nM. To G67A belongs 14.2 nM.

Consider A79G, for which the Kd stood at 4.31 nM. To A79U belongs 7.52 nM. To A79C belongs 18.6 nM; to C74G, 14.5 nM; to C74A, 28.9 nM. Then C74U, with 6.27 nM; and G81C, with 14.1 nM; and G81A, with 5.44 nM. In the case of G81U, the Kd was 4.53 nM. To G68C belongs 55.4 nM; to G68U, 15.9 nM; to G68A, 27.5 nM. To A77G belongs 4.77 nM. Then A77C, with 15.3 nM; and A77U, with 10.8 nM. Take A62C: the Kd turned out to be 4 nM. To A62G belongs 3.54 nM; to A62U, 3.36 nM. To A75G A77G belongs 6.48 nM. To A66G C74U belongs 12.3 nM. Consider A75G, for which the Kd worked out at 9.8 nM.

In the case of A75U, the Kd is 26.3 nM. Then A75C, with 26.6 nM; and A75G A79G, with 6.58 nM; and C82U, with 4.16 nM. To C82G belongs 10.1 nM; to C82A, 3.36 nM. To C76A belongs 13.6 nM. Consider C76G, for which the Kd came out at 28.8 nM. To C76U belongs 37.1 nM; to G69U, 3.44 nM; to G69A, not below 125 nM.

On to G69C, for which the Kd is not below 125 nM.
